# Data reported in ChEMBL document CHEMBL4411332, “Deciphering the Role of Intramolecular Networking in Cholic Acid-Peptide Conjugates on the Lipopolysaccharide Surface in Combating Gram-Negative Bacterial Infections” (J Med Chem, 2019).
# Active and inactive are the calls of the source. No cut-off for these calls is given here.
# Tests used:
# Escherichia coli [1] = assay: Antibacterial activity against Escherichia coli by broth dilution assay; format: functional
# In short: (§1)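 MIC99 by broth-dilution assay; antibacterial and culture details are in the Supporting Information.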
# Klebsiella pneumoniae [2] = assay: Antibacterial activity against Klebsiella pneumoniae by broth dilution assay; format: functional; in short: as §1
# Acinetobacter baumannii [3] = assay: Antibacterial activity against Acinetobacter baumannii by broth dilution assay; format: functional; in short: as §1
# [4] = Binding affinity to DPH-doped model gram negative bacterial membrane (LPS/DPPE/DMPG lipids) assessed as increase in membrane fluidity by fluorescence anisotrophy
# In short: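 Vesicles of LPS, DPPE and DMPG doped with DPH were incubated with compound, and the change in DPH fluorescence anisotropy was recorded. Mean ± SD of three replicates, unpaired two-tailed t-test.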
# Lipopolysaccharide (LPS) [5] = assay: Displacement of dansyl-polymyxin B from LPS of bacterial cell membrane by fluorescence spectrophotometry; settings: Bacteria
# In short: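 Dansyl-polymyxin B–LPS complexes titrated with compound; rise in dansyl fluorescence from displacement measured. Mean ± SD of three replicates, unpaired two-tailed t-test.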
# Lipopolysaccharide (LPS) [6] = assay: Binding affinity to bacterial LPS by BODIPY-LPS based fluorescence assay; settings: Bacteria
# In short: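 BODIPY-conjugated LPS aggregates titrated with compound; fluorescence increase from aggregate disintegration recorded. Mean ± SD of three replicates, unpaired two-tailed t-test.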
# Cell membrane [7] = assay: Binding affinity to bacterial cell membrane assessed as Ka1 by SPR assay; format: cell membranes; settings: Bacteria
# In short: (§2)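 Surface plasmon resonance of compound binding to bacterial membranes. K1, K2 and overall KA were calculated from the sensorgrams. Average of three replicates.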
# Cell membrane [8] = assay: Binding affinity to bacterial cell membrane assessed as Kd1 by SPR assay; format: cell membranes; settings: Bacteria; in short: as §2
# Cell membrane [9] = assay: Binding affinity to bacterial cell membrane assessed as K1 by SPR assay; format: cell membranes; settings: Bacteria; in short: as §2
# Cell membrane [10] = assay: Binding affinity to bacterial cell membrane assessed as Kd2 by SPR assay; format: cell membranes; settings: Bacteria; in short: as §2
# Cell membrane [11] = assay: Binding affinity to bacterial cell membrane assessed as K2 by SPR assay; format: cell membranes; settings: Bacteria; in short: as §2
# Cell membrane [12] = assay: Binding affinity to bacterial cell membrane assessed as KA by SPR assay; format: cell membranes; settings: Bacteria; in short: as §2
# Escherichia coli [13] = assay: Induction of membrane permeabilization in Escherichia coli at 8 uM after 40 mins by NPN-fluorescence based assay; format: organism-based; settings: Cell membrane
# In short: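 NPN-stained E. coli incubated with compound at 8 µM; outer-membrane permeabilization followed as NPN fluorescence over time. Average of three replicates.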
# Escherichia coli [14] = assay: Induction of membrane permeabilization in Escherichia coli at 8 uM after 30 mins DiSC2-fluorescence based assay; format: organism-based; settings: Cell membrane
# In short: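 DiSC2(5)-loaded E. coli treated at 8 µM; depolarization-driven fluorescence increase followed over time. Average of three replicates.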
# Escherichia coli [15] = assay: Induction of membrane permeabilization in Escherichia coli at 32 uM by propidium iodide uptake based FACS analysis; format: organism-based; settings: Cell membrane
# In short: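 E. coli treated at 32 µM, PI-stained, and PI-positive cells counted by flow cytometry. Mean ± SD of four replicates, unpaired two-tailed t-test.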
# Escherichia coli [16] = assay: Induction of membrane permeabilization in Escherichia coli in presence of 1.9 to 1000 ug/ml LPS by propidium iodide uptake based FACS analysis; format: organism-based; settings: Cell membrane
# In short: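 E. coli was treated with compound in the presence of graded LPS and stained with propidium iodide. The percentage of PI-positive cells was measured by flow cytometry.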
# Escherichia coli [17] = assay: Bactericidal activity against Escherichia coli assessed as reduction in colony forming units at 1 times MIC99 concentration after 6 hrs by fluorescent based time-kill assay; format: functional, organism-based
# Escherichia coli [18] = assay: Bactericidal activity against stationary form of Escherichia coli assessed as reduction in colony forming units by fluorescent based time-kill assay; format: functional, organism-based
# Escherichia coli [19] = assay: Bactericidal activity against persistent form of Escherichia coli assessed as reduction in colony forming units by fluorescent based time-kill assay; format: functional, organism-based
# Escherichia coli [20] = assay: Antibiofilm activity against Escherichia coli assessed as reduction in colony forming units after 24 hrs by crystal violet-based assay; format: functional, organism-based
# Escherichia coli [21] = assay: Antibiofilm activity against Escherichia coli assessed as reduction in colony forming units at 64 uM after 24 hrs by crystal violet-based assay relative to control; format: functional
# Escherichia coli [22] = assay: Antibiofilm activity against Escherichia coli assessed as reduction in biomass levels at 64 uM after 24 hrs by crystal violet-based assay relative to control; format: functional; parameters: scale not given: the % may be the effect or the level left
# In short: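 Pre-formed E. coli biofilms treated 24 h with varying doses; biomass quantified by crystal violet staining relative to untreated. Mean ± SD of three replicates, unpaired two-tailed t-test.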
# Escherichia coli [23] = assay: Antibiofilm activity against Escherichia coli assessed as reduction in biomass levels after 24 hrs by SYT09-propidium iodide based confocal microscopy; format: functional, organism-based
# In short: (§3)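 Treated E. coli biofilms stained with SYTO9 (all cells) and PI (dead cells) and imaged by confocal laser scanning microscopy. Biofilm thickness quantified against untreated. Mean ± SD of three replicates, unpaired two-tailed t-test.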
# Escherichia coli [24] = assay: Antibacterial activity against Escherichia coli isolate 6/23 infected in wound areas of BALB/c mouse assessed as reduction in colony forming units at 40 mg/kg dosed thrice daily for 4 days starting 6 hrs post infection and measured on day 5; format: functional, organism-based
# Escherichia coli [25] = assay: Antibacterial activity against Escherichia coli XEN 14 infected in wound areas of BALB/C mouse assessed as reduction in bacterial load at 40 mg/kg administered thrice daily for 4 days starting 6 hrs post infection and measured on day 5 by bioluminescence imaging analysis; format: functional, organism-based
# Escherichia coli [26] = assay: Antibacterial activity against Escherichia coli isolate 9/44 by broth dilution assay; format: functional
# Escherichia coli [27] = assay: Antibacterial activity against Escherichia coli isolate 9/203 by broth dilution assay; format: functional
# Escherichia coli [28] = assay: Antibacterial activity against Escherichia coli isolate 6/23 by broth dilution assay; format: functional
# Escherichia coli [29] = assay: Antibacterial activity against Escherichia coli isolate 6/27 by broth dilution assay; format: functional
# Escherichia coli [30] = assay: Antibacterial activity against Escherichia coli isolate 6/38 by broth dilution assay; format: functional
# Acinetobacter baumannii [31] = assay: Antibacterial activity against Acinetobacter baumannii isolate 4/307 by broth dilution assay; format: functional
# Acinetobacter baumannii [32] = assay: Antibacterial activity against Acinetobacter baumannii isolate 1/303 by broth dilution assay; format: functional
# Acinetobacter baumannii [33] = assay: Antibacterial activity against Acinetobacter baumannii isolate 5/321 by broth dilution assay; format: functional
# Acinetobacter baumannii [34] = assay: Antibacterial activity against Acinetobacter baumannii isolate 4/202 by broth dilution assay; format: functional
# Acinetobacter baumannii [35] = assay: Antibacterial activity against Acinetobacter baumannii isolate 5/412 by broth dilution assay; format: functional
# Klebsiella pneumoniae [36] = assay: Antibacterial activity against Klebsiella pneumoniae isolate 8/407 by broth dilution assay; format: functional
# Klebsiella pneumoniae [37] = assay: Antibacterial activity against Klebsiella pneumoniae isolate 8/307 by broth dilution assay; format: functional
# Klebsiella pneumoniae [38] = assay: Antibacterial activity against Klebsiella pneumoniae isolate 7/47 by broth dilution assay; format: functional
# Klebsiella pneumoniae [39] = assay: Antibacterial activity against Klebsiella pneumoniae isolate 12823 by broth dilution assay; format: functional
# [40] = Selectivity index, ratio of HC50 for human RBC to MIC99 for Escherichia coli; format: toxicity; settings: human red blood cells (RBC), read-out: Selectivity Index
# [41] = Selectivity index, ratio of IC50 for human A549 cells to MIC99 for Escherichia coli; format: toxicity; settings: read-out: Selectivity Index
# [42] = Critical micellar concentration of the compound; format: physicochemical
# Escherichia coli [43] = assay: Induction of membrane permeabilization in Escherichia coli by SYTO9-PI staining based fluorescence microscopy; format: organism-based; settings: Cell membrane
# Escherichia coli [44] = assay: Induction of cell morphology changes in Escherichia coli at 8 uM by TEM assay; format: functional, organism-based
# In short: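 E. coli treated at 8 µM, sampled at different times and imaged by transmission electron microscopy beside untreated cells.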
# Escherichia coli [45] = assay: Antimicrobial activity against compound-pre-treated Escherichia coli by broth dilution assay based drug resistance development assay; format: functional, organism-based
# In short: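 E. coli pre-treated with compound, then MIC₉₉ redetermined by broth-dilution assay in four replicates; reported as fold change in MIC₉₉ relative to starting value to assess resistance development.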
# Escherichia coli [46] = assay: Ratio of antimicrobial activity against Escherichia coli using 10^12 CFU/ml bacterial inoculum by broth dilution assay to antimicrobial activity against Escherichia coli by broth dilution assay; format: functional
# In short: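 MIC99 against E. coli was measured by broth dilution at a range of inoculum densities up to 10¹² CFU/mL, in four replicates. Results were expressed as fold change in MIC99 relative to the standard inoculum.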
# Escherichia coli [47] = assay: Antibiofilm activity against Escherichia coli after 24 hrs by propidium iodide uptake based FACS analysis; format: functional, organism-based
# Escherichia coli [48] = assay: Antibiofilm activity against Escherichia coli assessed as biofilm thickness after 24 hrs (reference value: >8 micrometer); format: functional; in short: as §3
# Escherichia coli [49] = assay: Induction of cell membrane disruption in Escherichia coli assessed as pore network disruption by SEM assay; format: functional, organism-based
# Escherichia coli [50] = assay: Induction of cell membrane disruption in Escherichia coli assessed as extracellular architecture disruption by SEM assay; format: functional, organism-based
# Escherichia coli [51] = assay: Antibiofilm activity against Escherichia coli isolate 6/23 exposed to compound-coated catheters assessed as reduction in colony forming units incubated for 3 days; format: functional, organism-based
# Escherichia coli [52] = assay: Antibiofilm activity against Escherichia coli isolate 6/23 infected in BALB/c mouse implanted subcutaneously with compound treated catheters followed by infection at incision site; format: functional, organism-based
# Escherichia coli [53] = assay: Bactericidal activity against Escherichia coli assessed as reduction in colony forming units at 4 times MIC99 concentration after 90 mins by fluorescent based time-kill assay
# [54] = Solubility in water; format: physicochemical; settings: buffer
structure (smiles),measurement,setting,value
C[C@H](CCC(=O)OCc1ccccc1)[C@H]1CC[C@H]2[C@@H]3[C@H](OC(=O)CNC(=O)CN)C[C@@H]4C[C@H](OC(=O)CNC(=O)CN)CC[C@]4(C)[C@H]3C[C@H](OC(=O)CNC(=O)CN)[C@]12C,MIC99,Escherichia coli [1],8 to 128 µM
CC(C)[C@H](N)C(=O)NCC(=O)O[C@@H]1CC[C@@]2(C)[C@@H](C1)C[C@@H](OC(=O)CNC(=O)[C@@H](N)C(C)C)[C@@H]1[C@@H]2C[C@H](OC(=O)CNC(=O)[C@@H](N)C(C)C)[C@]2(C)[C@@H]([C@H](C)CCC(=O)OCc3ccccc3)CC[C@@H]12.Cl.Cl.Cl,MIC99,Escherichia coli [1],8 µM
same,MIC99,Klebsiella pneumoniae [2],16 µM
same,MIC99,Acinetobacter baumannii [3],16 µM
same,Activity,[4],Active
same,inhibition,Lipopolysaccharide (LPS) [5],Active
same,Activity,Lipopolysaccharide (LPS) [6],Active
same,K,Cell membrane [7],2.41 ×10⁴ /Ms
same,K,Cell membrane [8],6 ×10⁻² /s
same,K,Cell membrane [9],4.06 ×10⁵ /M
same,K,Cell membrane [10],4.19 ×10⁻⁵ /s
same,K,Cell membrane [11],2.39 ×10² /M
same,KA,Cell membrane [12],9.6 ×10⁷ /M
same,Activity,Escherichia coli [13],Active
same,Activity,Escherichia coli [14],Active
same,Activity,Escherichia coli [15],Active
same,Activity,Escherichia coli [16],inactive
same,Activity,Escherichia coli [17],inactive
same,Activity,Escherichia coli [18],Active
same,Activity,Escherichia coli [19],Active
same,Activity,Escherichia coli [20],Dose-dependent effect
same,log(activity),Escherichia coli [21],8
same,Activity,Escherichia coli [22],90%
same,Activity,Escherichia coli [23],Active
same,Activity,Escherichia coli [24],Active
same,Activity,Escherichia coli [25],Active
same,MIC99,Escherichia coli [26],8 µM
same,MIC99,Escherichia coli [27],8 µM
same,MIC99,Escherichia coli [28],8 µM
same,MIC99,Escherichia coli [29],4 µM
same,MIC99,Escherichia coli [30],4 µM
same,MIC99,Acinetobacter baumannii [31],16 µM
same,MIC99,Acinetobacter baumannii [32],16 µM
same,MIC99,Acinetobacter baumannii [33],4 µM
same,MIC99,Acinetobacter baumannii [34],8 µM
same,MIC99,Acinetobacter baumannii [35],4 µM
same,MIC99,Klebsiella pneumoniae [36],8 µM
same,MIC99,Klebsiella pneumoniae [37],8 µM
same,MIC99,Klebsiella pneumoniae [38],4 µM
same,MIC99,Klebsiella pneumoniae [39],8 µM
same,selectivity ratio,[40],6 to 7
same,selectivity ratio,[41],6 to 7
same,CMC,[42],> 100 µM
same,Activity,Escherichia coli [43],Active
same,Activity,Escherichia coli [44],Active
same,Activity,Escherichia coli [45],Active
same,Ratio,Escherichia coli [46],2
same,Activity,Escherichia coli [47],Active
same,Activity,Escherichia coli [48],3 um
same,Activity,Escherichia coli [49],Active
same,Activity,Escherichia coli [50],Active
same,Activity,Escherichia coli [51],Active
same,Activity,Escherichia coli [52],Active
same,Activity,Escherichia coli [53],Active
CC1(C)S[C@@H]2[C@H](NC(=O)[C@H](N)c3ccccc3)C(=O)N2[C@H]1C(=O)O,Activity,Escherichia coli [18],inactive
same,Activity,Escherichia coli [19],inactive
same,Activity,Escherichia coli [24],inactive
C[C@H](CCC(=O)OCc1ccccc1)[C@H]1CC[C@H]2[C@@H]3[C@H](OC(=O)CNC(=O)[C@@H](N)Cc4c[nH]c5ccccc45)C[C@@H]4C[C@H](OC(=O)CNC(=O)[C@@H](N)Cc5c[nH]c6ccccc56)CC[C@]4(C)[C@H]3C[C@H](OC(=O)CNC(=O)[C@@H](N)Cc3c[nH]c4ccccc34)[C@]12C.Cl.Cl.Cl,MIC99,Escherichia coli [1],inactive
same,Activity,[4],inactive
same,solubility,[54],Insoluble
C[C@H](N)C(=O)NCC(=O)O[C@@H]1CC[C@@]2(C)[C@@H](C1)C[C@@H](OC(=O)CNC(=O)[C@H](C)N)[C@@H]1[C@@H]2C[C@H](OC(=O)CNC(=O)[C@H](C)N)[C@]2(C)[C@@H]([C@H](C)CCC(=O)OCc3ccccc3)CC[C@@H]12,MIC99,Escherichia coli [1],8 to 128 µM
